Values after ≈ are worked out from the molar mass of the structure shown.
Assays:
[1] = tested on: Brevibacillus brevis; assay: Antibacterial activity against 1 x 10^6 CFU/mL Brevibacillus brevis ATCC 8246 in cation-adjusted Mueller Hinton 2 broth after 24 hrs by CLSI broth microdilution method; assay type: functional; details: ATCC 8246, 24 h
In short: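 Brevibacillus brevis: 10⁶ cfu inoculated into 1 ml cultures in cation-adjusted Mueller Hinton II broth with compound and 1% DMSO final. Parallel tubes used 0.8% nutrient broth with 0.5% NaCl or without NaCl. Cultures shaken at 28 °C for 24 h. MIC was the lowest concentration inhibiting visible growth.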

[2] = tested on: Pseudomonas aeruginosa; assay: Antibacterial activity against 1 x 10^7 CFU/mL Pseudomonas aeruginosa PAO1 PAS2008 harboring LepB P84L mutant in cation-adjusted Mueller Hinton 2 broth after 24 hrs by CLSI broth microdilution method; assay type: functional; details: PAO1 PAS2008, 24 h
In short: (§1)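 CLSI broth microdilution in cation-adjusted Mueller Hinton II broth. Inoculum made by suspending organisms grown on solid media in the same broth and diluting to 1×10^7 CFU/ml; 5 μl added to 100 μl medium containing graded compound concentrations. MIC is the lowest concentration preventing visible growth, from at least three independent experiments.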

[3] = Antibacterial activity against 1 x 10^7 CFU/mL Escherichia coli MG1655 PAS0260 harboring LepB P84L mutant in cation-adjusted Mueller Hinton 2 broth after 24 hrs by CLSI broth microdilution method; assay type: functional, Escherichia coli str. K-12 substr. MG1655; details: PAS0260, 24 h; in short: as §1
[4] = Antibacterial activity against 1 x 10^7 CFU/mL Staphylococcus aureus NCTC 8325 PAS8001 harboring SpsB P29S mutant in cation-adjusted Mueller Hinton 2 broth after 24 hrs by CLSI broth microdilution method; assay type: functional, Staphylococcus aureus subsp. aureus NCTC 8325; details: PAS8001, 24 h; in short: as §1
[5] = tested on: Staphylococcus epidermidis; assay: Antibacterial activity against 1 x 10^7 CFU/mL wild-type Staphylococcus epidermidis RP62A in cation-adjusted Mueller Hinton 2 broth after 24 hrs by CLSI broth microdilution method; assay type: functional
In short: (§2)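 CLSI broth microdilution. Bacteria from solid media were suspended in the test broth at 1×10^7 cfu/ml, and 5 μl was added to 100 μl medium containing compound. Media were cation-adjusted Mueller Hinton II (R. opacus, S. epidermidis), Todd Hewitt (S. pyogenes, S. pneumoniae) and Trypticase Soy Yeast broth (L. lactis). MIC was the lowest concentration inhibiting visible growth, from at least three independent experiments.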

[6] = tested on: Corynebacterium glutamicum; assay: Antibacterial activity against 1 x 10^7 CFU/mL Corynebacterium glutamicum ATCC 44475 in cation-adjusted Mueller Hinton 2 broth after 24 hrs by CLSI broth microdilution method; assay type: functional; details: ATCC 44475, 24 h; in short: as §1
[7] = tested on: Streptococcus pneumoniae; assay: Antibacterial activity against 1 x 10^7 CFU/mL Streptococcus pneumoniae R800 in Todd Hewitt broth after 24 hrs by CLSI broth microdilution method; assay type: functional; details: R800, 24 h; in short: as §2
[8] = tested on: Streptococcus pyogenes; assay: Antibacterial activity against 1 x 10^7 CFU/mL Streptococcus pyogenes M1-5448 in Todd Hewitt broth after 24 hrs by CLSI broth microdilution method; assay type: functional; details: M1-5448, 24 h; in short: as §2
[9] = tested on: Streptococcus agalactiae; assay: Antibacterial activity against 1 x 10^7 CFU/mL Streptococcus agalactiae COH1 after 24 hrs by CLSI broth microdilution method; assay type: functional; details: COH1, 24 h
In short: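 Streptococcus agalactiae tested by CLSI broth microdilution in both cation-adjusted Mueller Hinton II and Todd Hewitt broth. Inoculum was a suspension from solid media at 1×10^7 cfu/ml, with 5 μl added to 100 μl medium containing compound. MIC was the lowest concentration inhibiting visible growth, from at least three independent experiments.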

[10] = tested on: Rhodococcus opacus; assay: Antibacterial activity against 1 x 10^7 CFU/mL Rhodococcus opacus DSM 1069 in cation-adjusted Mueller Hinton 2 broth after 24 hrs by CLSI broth microdilution method; assay type: functional; details: DSM 1069, 24 h; in short: as §2
[11] = tested on: Prescottella equi; assay: Antibacterial activity against 1 x 10^7 CFU/mL Rhodococcus equi ATCC 6939 in cation-adjusted Mueller Hinton 2 broth after 24 hrs by CLSI broth microdilution method; assay type: functional; details: Rhodococcus (subgen. Prescottella) equi, ATCC 6939, 24 h; in short: as §1
[12] = Antibacterial activity against 1 x 10^7 CFU/mL Staphylococcus epidermidis RP62A PAS9002 harboring Sps1B-S31P mutant in cation-adjusted Mueller Hinton 2 broth after 24 hrs by CLSI broth microdilution method; assay type: functional; details: PAS9002, 24 h; in short: as §1
[13] = tested on: Lactococcus lactis; assay: Antibacterial activity against 1 x 10^7 CFU/mL Lactococcus lactis ATCC 19257 in trypticase soy yeast broth after 24 hrs by CLSI broth microdilution method; assay type: functional; details: ATCC 19257, 24 h; in short: as §2

Compound	MIC [1]	MIC [2]	MIC [3]	MIC [4]	MIC [5]	MIC [6]	MIC [7]	MIC [8]	MIC [9]	MIC [10]	MIC [11]	MIC [12]	MIC [13]
CCCCCCCCCCCCCCCC(=O)N(C)[C@H](CO)C(=O)N[C@H](C)C(=O)NCC(=O)N(C)[C@@H]1C(=O)N[C@@H](C)C(=O)N[C@H](C(=O)O)Cc2cc(N)c(O)c(c2)-c2cc1ccc2O	> 64 µg/mL	32 µg/mL (≈ 35.7 µM)	16 µg/mL (≈ 17.9 µM)	64 µg/mL (≈ 71.4 µM)	8 µg/mL (≈ 8.93 µM)								
CCCCCCCCCCCCCCCC(=O)N(C)[C@H](CO)C(=O)N[C@H](C)C(=O)NCC(=O)N(C)[C@@H]1C(=O)N[C@@H](C)C(=O)N[C@H](C(=O)O)Cc2cc(c(O)c([N+](=O)[O-])c2)-c2cc1ccc2O	> 64 µg/mL	4 µg/mL (≈ 4.32 µM)	2 µg/mL (≈ 2.16 µM)	4 µg/mL (≈ 4.32 µM)	0.25 µg/mL (≈ 0.27 µM)	2 µg/mL (≈ 2.16 µM)	16 µg/mL (≈ 17.3 µM)	4 µg/mL (≈ 4.32 µM)	8 µg/mL (≈ 8.64 µM)	4 µg/mL (≈ 4.32 µM)	32 µg/mL (≈ 34.6 µM)	8 µg/mL (≈ 8.64 µM)	32 µg/mL (≈ 34.6 µM)
CCCCCCCCCCCCCCCC(=O)N(C)[C@H](CO)C(=O)N[C@H](C)C(=O)NCC(=O)N(C)[C@@H]1C(=O)N[C@@H](C)C(=O)N[C@H](C(=O)O)Cc2ccc(O)c(c2)-c2cc1ccc2O [ARYLOMYCIN C16]	> 64 µg/mL	4 µg/mL (≈ 4.54 µM)	2 µg/mL (≈ 2.27 µM)	4 µg/mL (≈ 4.54 µM)	0.25 µg/mL (≈ 0.284 µM)	2 µg/mL (≈ 2.27 µM)	8 µg/mL (≈ 9.08 µM)	8 µg/mL (≈ 9.08 µM)	> 128 µg/mL	1 µg/mL (≈ 1.13 µM)	16 µg/mL (≈ 18.2 µM)	8 µg/mL (≈ 9.08 µM)	16 µg/mL (≈ 18.2 µM)

Reference: ChEMBL document CHEMBL1781879, “Synthesis and biological characterization of arylomycin B antibiotics” (2011)
